# Assay results from different studies.
# Target: RAC-beta serine/threonine-protein kinase (AKT2, Homo sapiens, UniProt P31751)
Compound,observed,technique,tested at,remaining binding [%]
CN(C)c1nccc(-c2cnc3ncccn23)n1,binding,,1 µM,88
O=C(c1ccc(Nc2nccc(-c3cc4ccccc4s3)n2)cc1)N1CCC(N2CCCC2)CC1,binding,competition with immobilised ligand,1 µM,100
CN(CCCC(F)(F)F)c1nccc(-c2cnn3ncccc23)n1,binding,,1 µM,75
c1cncc(-c2cccc(Nc3nccc(NC4CCCCC4)n3)c2)c1,binding,competition with immobilised ligand,10 µM,62
C[C@@H]1CCN(c2nccc(-c3cnn4ncccc34)n2)C1,binding,,1 µM,93
COc1cnc(Nc2cccc(S(N)(=O)=O)c2)nc1N1CCN(c2ccccc2)C(=O)C1,binding,competition with immobilised ligand,1 µM,100
O=C(Nc1c[nH]nc1C(=O)NC1CCNCC1)c1cc(F)cc(F)c1,binding,competition with immobilised ligand,1 µM,87
CCCOc1ccc([C@H]2[C@H](C(=O)O)[C@@H](c3ccc4c(c3)OCO4)CN2CC(=O)Nc2c(CC)cccc2CC)cc1,cell-free assay,competition with immobilised ligand,1 µM,100
CC1CCCN1c1nccc(-c2cnn3ncccc23)n1 (stereo not drawn),binding,,1 µM,100
N#CC1(c2ccccn2)CCN(Cc2cc(C(=O)N3CCCC3)c(=O)n3ccccc23)CC1,cell-free assay,competition with immobilised ligand,1 µM,84
N[C@H]1CCN(c2nccc(-c3cnn4ncccc34)n2)C1,binding,,1 µM,100
COc1cnc(Nc2cccc(S(N)(=O)=O)c2)nc1N1CCN(c2ccccc2)CC1,binding,competition with immobilised ligand,1 µM,94
O=C(NCCCN1CCOCC1)c1ccc(Nc2ncc(Cl)c(-c3ccc(Cl)s3)n2)cc1,binding,competition with immobilised ligand,1 µM,100
CCC(=O)N[C@@H]1CC[C@H](C(=O)N(C)c2ccc(-c3nc4ccccc4o3)cc2)C1,cell-free assay,competition with immobilised ligand,1 µM,72
O=C(c1ccc(Nc2ncc(Cl)c(-c3cc4ccccc4s3)n2)cc1)N1CCC(N2CCCC2)CC1,binding,competition with immobilised ligand,1 µM,88
Cc1c(NC(=O)c2cc(C(N)=O)nc3cc(F)ccc23)c(C(F)(F)F)nn1Cc1ccc(C#N)cc1,cell-free assay,competition with immobilised ligand,1 µM,98
C[C@@H]1CN(c2ccc3ncc(-c4ccc5[nH]nc(C6CC6)c5c4)n3n2)C[C@H](C)O1,binding,competition with immobilised ligand,50 nM,100
Cc1nc(N2CC[C@@H](O)C2)ncc1-c1cc(C(F)(F)F)cc2[nH]ncc12,binding,competition with immobilised ligand,1 µM,87
c1cnn2ncc(-c3ccnc(N4CCC45COC5)n3)c2c1,binding,,1 µM,96
C[C@@H](c1ccc(-n2cnc3c(N)ncnc32)cc1)N1CCc2nn(C)c(Cc3ccccc3)c2C1=O,binding,competition with immobilised ligand,0.1 µM,99
CN(C)c1ncnc(-c2ccc3nc(Nc4cc(CN5CCN(C(=O)CC(F)(F)F)CC5)ccn4)[nH]c3c2)c1Cl,cell-free assay,competition with immobilised ligand,1 µM,95
CC(C)(C)c1ccc(-c2nc(CBr)nn2-c2cccc(O)c2)cc1,cell-free assay,competition with immobilised ligand,10 µM,70
O=C(O)[C@@H]1[C@@H](Cn2nnc3ccccc3c2=O)CC[C@H]1C(=O)c1ccc(OCCC2CCOCC2)cc1,cell-free assay,competition with immobilised ligand,1 µM,100
CN(C)c1ncc(F)c(-c2cnn3ncccc23)n1,binding,,1 µM,100
